Source: ChEMBL document CHEMBL1129453, “3-amino-3,4-dihydro-2H-1-benzopyran derivatives as 5-HT1A receptor ligands and potential anxiolytic agents. 2. Synthesis and quantitative structure-activity relationship studies of spiro[pyrrolidine- and piperidine-2,3'(2'H)-benzopyrans]” (J Med Chem, 1996)

How the values were obtained:
[1] = Binding affinity to 5-hydroxytryptamine 2 receptor using calf frontal cortex, [3H]- ketanserin, and spiperone for NSB; parameters: species or system Bos taurus
Method in brief: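 Calf frontal cortex; [3H]ketanserin near its KD; nonspecific binding with spiperone. Competition binding; IC50 = concentration inhibiting 50% of specific binding.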

[2] = target: T1, 5-hydroxytryptamine receptor 1B (Rattus norvegicus, UniProt P28564); test: Binding affinity to 5-HT1B receptors using rat cortex+striatum + globus pallidus,[3H]-5-OH-tryptamine, and serotonin for NSB
T1 sequence (P28564 whole entry): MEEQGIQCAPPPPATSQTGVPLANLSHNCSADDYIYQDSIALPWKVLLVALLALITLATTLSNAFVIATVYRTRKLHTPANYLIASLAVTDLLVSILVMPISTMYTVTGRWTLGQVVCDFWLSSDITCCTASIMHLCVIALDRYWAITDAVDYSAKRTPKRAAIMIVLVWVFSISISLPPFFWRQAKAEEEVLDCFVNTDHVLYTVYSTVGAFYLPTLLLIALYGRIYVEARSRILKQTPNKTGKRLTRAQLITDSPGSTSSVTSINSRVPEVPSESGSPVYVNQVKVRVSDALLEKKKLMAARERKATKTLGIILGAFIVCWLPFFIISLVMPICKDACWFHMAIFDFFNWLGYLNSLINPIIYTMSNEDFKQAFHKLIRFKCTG
Method in brief: (§1)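 Membranes from rat cortex plus striatum plus globus pallidus; [3H]-5-OH-tryptamine as radioligand at roughly its KD; serotonin defines nonspecific binding. Competition binding; IC50 taken as concentration inhibiting 50% of specific binding.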

[3] = target: T2, 5-hydroxytryptamine receptor 1A (Rattus norvegicus, UniProt P19327); test: Binding affinity to 5-hydroxytryptamine 1A receptor in rat hippocampus membranes,3H-8-OH-DPAT and buspirone for nonspecific binding (NSB); type: cell membranes
T2 sequence (P19327 whole entry): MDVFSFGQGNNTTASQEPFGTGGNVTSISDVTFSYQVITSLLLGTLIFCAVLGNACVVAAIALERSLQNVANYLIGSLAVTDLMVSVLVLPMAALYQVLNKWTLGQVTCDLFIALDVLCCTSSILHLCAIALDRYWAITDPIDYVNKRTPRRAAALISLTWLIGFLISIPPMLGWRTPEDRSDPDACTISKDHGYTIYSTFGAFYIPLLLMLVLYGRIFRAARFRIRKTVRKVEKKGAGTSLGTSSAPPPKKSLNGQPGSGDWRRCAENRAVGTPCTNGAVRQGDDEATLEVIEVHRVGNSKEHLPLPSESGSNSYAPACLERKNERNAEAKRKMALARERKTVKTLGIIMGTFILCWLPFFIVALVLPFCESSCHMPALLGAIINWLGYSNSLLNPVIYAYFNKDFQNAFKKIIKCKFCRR

[4] = target: T3, Serotonin 3 receptor (5HT3) (Mus musculus, UniProt Q9JHJ5+P23979); test: Displacement of [3H]-BRC 36694 from 5-hydroxytryptamine 3 receptor in NG108-15 cells; type: cell-based
T3 sequence (Q9JHJ5 whole entry): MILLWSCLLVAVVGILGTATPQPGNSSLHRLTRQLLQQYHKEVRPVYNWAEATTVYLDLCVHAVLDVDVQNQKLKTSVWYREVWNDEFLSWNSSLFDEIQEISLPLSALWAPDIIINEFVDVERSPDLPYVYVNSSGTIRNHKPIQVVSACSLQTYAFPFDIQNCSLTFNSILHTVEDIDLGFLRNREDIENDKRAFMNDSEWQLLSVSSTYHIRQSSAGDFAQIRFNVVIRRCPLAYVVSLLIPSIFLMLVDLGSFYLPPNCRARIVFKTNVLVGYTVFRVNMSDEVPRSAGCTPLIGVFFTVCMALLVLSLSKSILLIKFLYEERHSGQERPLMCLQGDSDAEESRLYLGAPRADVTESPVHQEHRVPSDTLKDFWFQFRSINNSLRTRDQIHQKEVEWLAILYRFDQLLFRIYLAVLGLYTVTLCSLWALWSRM
T3 sequence (P23979 whole entry): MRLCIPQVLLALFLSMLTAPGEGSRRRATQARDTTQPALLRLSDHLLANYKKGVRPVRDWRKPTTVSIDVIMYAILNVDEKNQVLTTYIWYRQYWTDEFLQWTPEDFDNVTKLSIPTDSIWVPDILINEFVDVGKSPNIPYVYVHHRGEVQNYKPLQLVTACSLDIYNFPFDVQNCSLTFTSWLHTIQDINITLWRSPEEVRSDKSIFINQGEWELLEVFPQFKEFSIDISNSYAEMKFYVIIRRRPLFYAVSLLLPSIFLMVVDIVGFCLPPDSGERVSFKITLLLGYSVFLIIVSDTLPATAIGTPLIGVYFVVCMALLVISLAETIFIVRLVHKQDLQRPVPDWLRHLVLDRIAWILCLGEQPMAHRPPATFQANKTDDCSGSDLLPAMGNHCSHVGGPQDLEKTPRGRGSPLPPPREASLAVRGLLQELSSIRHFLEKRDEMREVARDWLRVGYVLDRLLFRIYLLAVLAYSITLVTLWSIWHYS
Method in brief: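 NG108-15 cells; [3H]-BRC 36694 at approximately its KD; ICS 205930 for nonspecific binding. Competition binding expressed as IC50 against specific binding.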

D(2) dopamine receptor = D(2) dopamine receptor (Bos taurus, UniProt P20288); test: Displacement of [3H]SDZ-205-501 from Dopamine receptor D2 in calf caudate nucleus.
Chain of D(2) dopamine receptor (P20288 whole entry): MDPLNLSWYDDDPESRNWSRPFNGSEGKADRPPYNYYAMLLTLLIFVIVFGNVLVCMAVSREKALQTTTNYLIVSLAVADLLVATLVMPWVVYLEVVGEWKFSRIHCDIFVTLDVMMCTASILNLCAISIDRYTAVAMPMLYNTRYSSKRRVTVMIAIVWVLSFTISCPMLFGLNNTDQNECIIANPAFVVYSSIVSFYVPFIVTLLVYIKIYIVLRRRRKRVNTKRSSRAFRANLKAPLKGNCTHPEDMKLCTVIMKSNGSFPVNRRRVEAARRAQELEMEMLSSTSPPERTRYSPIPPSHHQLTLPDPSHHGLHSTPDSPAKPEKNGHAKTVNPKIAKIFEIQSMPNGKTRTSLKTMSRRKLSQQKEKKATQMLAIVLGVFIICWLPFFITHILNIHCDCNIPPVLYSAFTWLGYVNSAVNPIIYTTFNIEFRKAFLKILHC
Method in brief: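 Calf caudate nucleus; [3H]SDZ205-501 near its KD; butaclamol for nonspecific binding. Competition binding; IC50 for 50% inhibition of specific binding.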

[5] = Displacement of [3H]raclopride from Dopamine receptor […] of calf striatum; parameters: species or system Bos taurus
Method in brief: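 Calf striatum; [3H]raclopride at about its KD; haloperidol for nonspecific binding. Competition assay reporting IC50 (50% inhibition of specific binding).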

[6] = target: T2, 5-hydroxytryptamine receptor 1A; test: Compound was evaluated for binding affinity on 5-hydroxytryptamine 1A receptor in rat hippocampus membranes,3H-8-OH-DPAT and buspirone for nonspecific binding; type: cell membranes
Method in brief: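 Rat hippocampal membranes in competition binding against [³H]-8-OH-DPAT, with the radioligand at roughly its KD. […] IC50 was taken as the concentration inhibiting 50% of specific binding.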

[7] = target: T1, 5-hydroxytryptamine receptor 1B; test: Compound was evaluated for binding affinity on 5-HT1B receptors using rat cortex+striatum+ globus pallidus,[ 3H]-5-OH-tryptamine, and serotonin for NSB.; type: tissue-based; method in brief: as §1
Rattus norvegicus [8] = species on record: Rattus norvegicus; test: Effect of compound on Forskolin-Activated Adenylate Cyclase in Rat Hippocampi at 0 M conc; type: functional
Method in brief: (§2)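 Rat hippocampal membranes incubated 20 min at 30 °C with forskolin 10 μM, [α-32P]ATP 0.1 μM and test compound. Activity measured as conversion to [32P]cAMP (nM/mg protein/20 min), given as % of control. Mean ± standard error of three determinations in two experiments; Student's t-test versus 100%, p < 0.05.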

Rattus norvegicus [9] = species on record: Rattus norvegicus; test: Effect of compound on Forskolin-Activated Adenylate Cyclase in Rat Hippocampi at 10e-9 M conc; type: functional; method in brief: as §2
Rattus norvegicus [10] = species on record: Rattus norvegicus; test: Effect of compound on Forskolin-Activated Adenylate Cyclase in Rat Hippocampi at 10e-7 M conc; type: functional; method in brief: as §2
Rattus norvegicus [11] = species on record: Rattus norvegicus; test: Effect of compound on Forskolin-Activated Adenylate Cyclase in Rat Hippocampi at 10e-10 M conc; type: functional; method in brief: as §2
Rattus norvegicus [12] = species on record: Rattus norvegicus; test: Effects of enantiomeric compound on adenylate cyclase activity in rat hippocampus at 1 micro M conc; type: functional; method in brief: as §2
Rattus norvegicus [13] = species on record: Rattus norvegicus; test: Effect of compound on Forskolin-Activated Adenylate Cyclase in Rat Hippocampi at 10e-6 M conc; type: functional; method in brief: as §2
Rattus norvegicus [14] = species on record: Rattus norvegicus; test: Effects of enantiomeric compound on adenylate cyclase activity in rat hippocampus; type: functional; method in brief: as §2
Rattus norvegicus [15] = species on record: Rattus norvegicus; test: Effect of compound on Forskolin-Activated Adenylate Cyclase in Rat Hippocampi at 10e-8 M conc (p<0.05); type: functional; method in brief: as §2
Rattus norvegicus [16] = species on record: Rattus norvegicus; test: Effects of enantiomeric compound on adenylate cyclase activity in rat hippocampus at 10e-5 M; type: functional; method in brief: as §2
Rattus norvegicus [17] = species on record: Rattus norvegicus; test: Effects of enantiomeric compound on adenylate cyclase activity in rat hippocampus at 10e-6 M; type: functional; method in brief: as §2
Rattus norvegicus [18] = species on record: Rattus norvegicus; test: Effects of enantiomeric compound on adenylate cyclase activity in rat hippocampus at 1 uM; type: functional; method in brief: as §2
Rattus norvegicus [19] = species on record: Rattus norvegicus; test: Effects of enantiomeric compound on adenylate cyclase activity in rat hippocampus at 10e-8 M; type: functional; method in brief: as §2
Rattus norvegicus [20] = species on record: Rattus norvegicus; test: Effects of enantiomeric compound on adenylate cyclase activity in rat hippocampus at 10e-7 M; type: functional; method in brief: as §2

Structure (SMILES)	IC50 [1]	IC50 [2]	IC50 [3]	IC50 [4]	IC50 (D(2) dopamine receptor)	IC50 [5]	further results
COc1cccc2c1CC1(CCC(=O)N1)CO2 (configuration not stated)	> 100 µM	> 10 µM	4.37 µM	> 100 µM			
CCCN1CCCC12COc1cccc(OCCCCN3C(=O)CC4(CCCC4)CC3=O)c1C2 (configuration not stated)	67.3 µM	2.7 µM	0.101 µM	3.97 µM			
COc1cccc2c1CC1(CCCN1C(C)=O)CO2 (configuration not stated)	> 100 µM	246 µM	81.4 µM	> 100 µM			
CCCN1CCCC12COc1cccc(O)c1C2 (configuration not stated)	364 µM	> 100 µM		7.93 µM	71.4 µM	> 1000 µM	IC50 [6]: 0.0385 µM
CCCN1CCCC12COc1ccccc1C2 (configuration not stated)	233 µM	> 1000 µM	1.3 µM	14.5 µM			
O=C1CC2(CCCC2)CC(=O)N1CCCCN1CCCC12COc1ccccc1C2 (configuration not stated)	5.95 µM	3.8 µM	0.178 µM	12.5 µM			
CCCN1CCCCC12COc1cccc(OC)c1C2 (configuration not stated)	41.4 µM	69.1 µM	0.42 µM	14.9 µM	14.7 µM	100 µM	
COc1cccc2c1CC1(CCCCN1CCCCNS(=O)(=O)c1ccc(C)cc1)CO2 (configuration not stated)	21.1 µM	51.1 µM	0.068 µM	118 µM	4.22 µM	38 µM	
CCCN1C(=O)CCC12COc1cccc(OC)c1C2 (configuration not stated)	793 µM	> 100 µM	14.2 µM	> 100 µM			
COc1cccc2c1CC1(CCCN1)CO2 (configuration not stated)	71.4 µM	4.4 µM	0.298 µM	10.2 µM			
CCCN(CCC)C1COc2cccc(OC)c2C1 (configuration not stated)	60 µM						
COc1cccc2c1CC1(CCCCN1CCCCNC(=O)c1ccc(F)cc1)CO2 (configuration not stated)	8.39 µM		0.0628 µM	66.5 µM	4.3 µM	38.3 µM	IC50 [7]: 11.2 µM
COc1cccc2c1CC1(CCCCN1CCCCN1C(=O)CC3(CCCC3)CC1=O)CO2 (configuration not stated)	2.91 µM	2.21 µM	0.00881 µM	41.4 µM	2.84 µM	23.4 µM	
CCCN1CCCC12COc1cccc(OC)c1C2 (configuration not stated)	112 µM	11 µM	0.0746 µM	3.59 µM	6.55 µM	120 µM	
COc1cccc2c1CC1(CCCN1CCCCN1C(=O)CC3(CCCC3)CC1=O)CO2 (single isomer, unassigned; (+))	0.886 µM	1.3 µM	0.00672 µM	12.1 µM	1.31 µM	22.4 µM	Effect (Rattus norvegicus [8]): 100%; Effect (Rattus norvegicus [9]): 91%; Effect (Rattus norvegicus [10]): 84%; Effect (Rattus norvegicus [11]): 97%; Effect (Rattus norvegicus [12]): 79%; Effect (Rattus norvegicus [13]): 82%; Effect (Rattus norvegicus [14]): 98%; Effect (Rattus norvegicus [15]): 88%
CCCN(CCCCN1C(=O)CC2(CCCC2)CC1=O)C1COc2cccc(OC)c2C1 (single isomer, unassigned; (+))	3 µM				0.02 µM		
COc1cccc2c1CC1(CCCN1CCCCN1C(=O)CC3(CCCC3)CC1=O)CO2 (single isomer, unassigned; (-))	13.9 µM	31.1 µM		10.6 µM	11.3 µM	23.3 µM	Effect (Rattus norvegicus [16]): 81%; Effect (Rattus norvegicus [17]): 86%; Effect (Rattus norvegicus [18]): 101%; Effect (Rattus norvegicus [19]): 98%; Effect (Rattus norvegicus [20]): 92%; Effect (Rattus norvegicus [14]): 101%
CCCN(CCCCN1C(=O)CC2(CCCC2)CC1=O)C1COc2cccc(OC)c2C1 (single isomer, unassigned; (-))	5 µM						
CCCN(CCCCN1C(=O)CC2(CCCC2)CC1=O)C1COc2cccc(OC)c2C1 (stereo in doubt; 2)	1 µM						
COc1cccc2c1CC1(CCCN1CCCCN1C(=O)CC3(CCCC3)CC1=O)CO2 (stereo in doubt; 11a)	6.61 µM	3.8 µM	0.0106 µM	30.7 µM			
CCCN(CCC)C1CCc2cccc(O)c2C1 (configuration not stated) [8-OH-DPAT]	49 µM						
O=C1CC2(CCCC2)CC(=O)N1CCCCN1CCN(c2ncccn2)CC1 [BUSPIRONE]	10 µM					270 µM	
O=C1c2ccccc2S(=O)(=O)N1CCCCN1CCN(c2ncccn2)CC1 [IPSAPIRONE]	7.5 µM						
